Only some compounds are listed: those with a hit (about 1.6% of all), similar ones and a draw of the others.
RBBP9 inh – human RBBP9 hydrolase inhibition; 220,000 tested, 0.2% active; O75884; inhibition, % at 7.94 µM; recombinant RBBP9, FP-Rh probe fluorescence polarization;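 active means inhibition above the campaign mean of all tested compounds plus 3 SD, cut at about 14% in these data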
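Material: RBBP9 protein. Amount: RBBP9 at 2.5 µM in dispensed solution, before mixing. Schedule: 30 min then 45 min, 25 °C. Medium: Tris buffer pH 8.0, NaCl, Pluronic. Measured by: fluorescence polarization. Measure: percent inhibition from mP, scaled between DMSO and no-protein wells. Replication: one well per compound.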
eIF4E 4G PPI – blocks eIF4E binding to eIF4G; 220,000 tested, 0.37% active; inhibition, % at 21.7 µM; TR-FRET eIF4E-eIF4GI(517-606) binding, 2 h; P63073+Q04637;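 active means inhibition above about 30%, limit read from the data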
EBV gp42 inh – blocks Epstein-Barr virus glycoprotein 42 binding; Fluorescence polarization binding assay, mP read-out; inhibition, % (tested at 21.74 µM); 220,000 tested, 0.42% active; AID 1085
Target sequence (Q1HVG2 whole entry, looked up): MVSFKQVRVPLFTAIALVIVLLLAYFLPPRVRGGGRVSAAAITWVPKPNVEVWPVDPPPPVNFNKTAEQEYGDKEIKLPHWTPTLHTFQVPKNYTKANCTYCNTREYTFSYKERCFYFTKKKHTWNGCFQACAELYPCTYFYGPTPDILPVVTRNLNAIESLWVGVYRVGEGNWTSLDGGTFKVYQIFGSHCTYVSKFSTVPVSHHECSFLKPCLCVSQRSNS
PKD1 inh – blocks activity of human protein kinase D1; PKD1 kinase fluorescence polarization assay; 200,000 tested, 0.056% active; inhibition, % (no concentration beside the values); Q15139; AID 797
14-3-3 Bad PPI – disrupts binding of bovine 14-3-3 zeta to phospho-Bad peptide. P63103. TR-FRET 14-3-3zeta/Dy647-pBad peptide displacement, 1 h. inhibition, % at 21.7 µM. 220,000 tested, 0.71% active. AID 781;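 active means inhibition above about 70%, limit read from the data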
FP interf 140K – interferes with fluorescence polarization in PKD inhibitor counter-screen. shares compounds with PKD1 inh. PKD1 FP assay interference counter-screen. inhibition, % at 10 µM. 85 tested, under 10 active; call rule not given here
RBBP9 confirm – confirmation of human RBBP9 inhibitors; shares compounds with RBBP9 inh; recombinant RBBP9, FP-Rh probe fluorescence polarization; inhibition, % at 7.94 µM; 410 tested, 36% active; AID 1537;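 active means inhibition above the hit cutoff derived for the primary screen, cut at about 15% in these data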
Large screens that a line does not name were inactive (follow-up assays come after a bar, where shown); [ ] = remark or other dose. Unless noted, no stated cut-off is given here; in the data, active means inhibition above about 50%; inactive means the rest.

Cn1c(=O)c2c(nc(N/N=C/c3c(O)n(-c4ccccc4)c(=S)[nH]c3=O)n2C)n(C)c1=O	none
O=C(c1ccc2c3c(cccc13)CC2)C1CCCN(CC2CC2)C1 (stereo unspecified)	none
O=c1[nH]c(=O)n(Cc2ccccc2)c(O)c1/C=C1\C=Nc2ccccc21	EBV gp42 inh 89.9
CCC(=NCc1cccnc1)c1c(O)n(-c2ccccc2)c(=O)[nH]c1=O	eIF4E 4G PPI 32.1 (no result: PKD1 inh)
O=C1Nc2ccccc2/C1=C/c1cnc[nH]1	PKD1 inh 69.5 | FP interf 140K inactive
COc1ccc(N=Cc2c(O)n(Cc3ccccc3)c(=S)[nH]c2=O)c(OC)c1	EBV gp42 inh 89.8 (no result: PKD1 inh)
CCN(CC)C(=O)c1ccc2c(c1)C1C(Cl)C(Sc3ccccc3[N+](=O)[O-])CC1C(C(=O)O)N2 (stereo unspecified)	RBBP9 inh 27.7 (no result: PKD1 inh) | RBBP9 confirm inactive
Oc1cccc2nc3ccccc3nc12	none (no result: PKD1 inh)
COc1cc2c(cc1OC)-c1c(OC)c(OC)c(OC)c3ccnc(c13)C2=O	PKD1 inh 50.3 | FP interf 140K inactive
CCC(=NCc1cccnc1)c1c(O)n(-c2ccc(C)cc2)c(=O)[nH]c1=O	none (no result: PKD1 inh)
O=[N+]([O-])c1ccc(N2CCCCCC2)c2ncccc12	none
N/C(=N\N=C/c1ccc(-c2ccc(O)c(C(=O)O)c2)o1)N[N+](=O)[O-]	eIF4E 4G PPI 33.3[fluorescence artefact?], 14-3-3 Bad PPI 95.2[fluorescence artefact?]
CC1CCCC(C)N1/N=C/c1c[nH]c2ccc(Br)cc12 (stereo unspecified)	none
O=[N+]([O-])c1ccc(C2[C@H]3C(c4ccccc4)=NC4(CCCCC4)N23)cc1 (stereo partly specified)	none
Cc1ccc(N2C(=O)NC(=O)/C(=C/c3ccoc3)C2=O)cc1	eIF4E 4G PPI 35.3, 14-3-3 Bad PPI 75.0 (no result: PKD1 inh)
O=c1[nH]c(=O)n(CC2CCCO2)c(O)c1/C=C1\C=Nc2ccccc21 (stereo unspecified)	none
c1ccc(-c2[nH]c(-c3ccccc3)[n+](CC3CO3)c2-c2ccccc2)cc1 (stereo unspecified)	EBV gp42 inh 56.8
COc1cc(CC2(CCc3ccncc3)C(=O)NC(=O)NC2=O)cc(OC)c1OC	none
